Here are results for 37 sequences from the array DNA melting data of Ke et al. (doi:10.1101/2024.01.08.574731).

Data set [1] in a line: melting temperature; fluorescence melt of hairpins on a sequencing array, two-state fit, raised by 9.35 °C to match UV melts. The note with it: sodium 0.088 M. Summed up: (§1)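 Cy3 signals were normalised both to pre-quench Cy3 and to control constructs. They came from library hairpins carrying annealed Cy3 and quencher oligos on a sequenced MiSeq flow cell, imaged in 50 mM Na-HEPES pH 8.0, 25 mM NaCl, in 2.5 °C steps up to 60 °C. Bootstrapped two-state fits gave melting temperature and folding enthalpy, and four replicates were combined by inverse variance. Fitted temperatures were then raised by 9.35 °C to match UV melts.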

Data set [2] is described as follows: folding enthalpy; higher = less favourable; fluorescence melt of hairpins on a sequencing array, two-state fit. Conditions: sodium 0.088 M. Summed up: as §1

Take GATCTCTACAGAGATC ((((((....)))))): the Tm in data set [1] was found to be 55.8 °C. In addition, the folding enthalpy in data set [2] was -45.2 kcal/mol.

As for GCAGTTGGAAACAGCTGC ((((.((....)).)))), in data set [1], the Tm worked out at 54.5 °C. For the same sequence, in data set [2], the folding enthalpy is -31.9 kcal/mol.

GCCGTCGAAAGACCGGC ((((((....))).))): in data set [1], the Tm is 60.5 °C. Besides, the folding enthalpy in data set [2] is -36.8 kcal/mol.

For GGTCAAGGAAACTCGACC ((((.((....)).)))), the Tm in data set [1] is 40.8 °C. For the same sequence, the folding enthalpy in data set [2] was -26.6 kcal/mol.

Turning to GAAACCGAAAGGTTGTTC ((((((....)))..))), the Tm in data set [1] stood at 36.8 °C. Further, the folding enthalpy in data set [2] was -13.7 kcal/mol.

On to GCAAGGGGAAACCCTCAC (..((((....))))..), for which the Tm in data set [1] came to 25.2 °C. The folding enthalpy in data set [2] was -9.15 kcal/mol.

As for GATCCCGAAAGGGCGATC ((((((....)))..))), the Tm in data set [1] turned out to be 31.9 °C. The folding enthalpy in data set [2] is -12.2 kcal/mol.

Consider GGTTCAGGAAACTGAGCC ((.((((....)))).)), for which the Tm in data set [1] came to 50 °C. The folding enthalpy in data set [2] is -30.2 kcal/mol.

On to GATTACGAAAGTACATC ((((((....))).))), for which the Tm in data set [1] was 31.1 °C. In addition, in data set [2], the folding enthalpy was -17.7 kcal/mol.

Take GCTCCGCGAAAGCTGAGC ((((.((....)).)))): the Tm in data set [1] worked out at 61.1 °C. The folding enthalpy in data set [2] was -32.3 kcal/mol.

With GGACGTCGAAAGACTCC (((.(((....)))))), the Tm in data set [1] was determined as 51.2 °C. Besides, in data set [2], the folding enthalpy was -23.8 kcal/mol.

Turning to GCTGCCACGAAAGTGAGC (((..(((....)))))), in data set [1], the Tm was 50.2 °C. Besides, in data set [2], the folding enthalpy was -13.1 kcal/mol.

Take GATCGAGTGATCGATC ((((((....)))))): the Tm in data set [1] turned out to be 55.3 °C. The folding enthalpy in data set [2] was -40.1 kcal/mol.

As for GCTAAACCGAAAGGTAGC (((..(((....)))))), in data set [1], the Tm was found to be 44.5 °C. The folding enthalpy in data set [2] is -26.1 kcal/mol.

As to GGATACGGAAACGTACCC ((.((((....)))).)), in data set [1], the Tm turned out to be 43.3 °C. In addition, in data set [2], the folding enthalpy was -21.1 kcal/mol.

Consider GTGCGCGAAAGCGAACAC ((((((....)))..))), for which the Tm in data set [1] turned out to be 58.5 °C. Further, the folding enthalpy in data set [2] was -12.6 kcal/mol.

On to GATTCCGAAAGGATGATC ((((((....)))..))), for which the Tm in data set [1] is 31.8 °C. The folding enthalpy in data set [2] is -21.8 kcal/mol.

For the sequence GGCGTCGGAAACGGTGCC (((..((....))..))), the Tm in data set [1] was 51.6 °C. Besides, the folding enthalpy in data set [2] was -30.6 kcal/mol.

Turning to ATTTCGAAAGAAAT (((((....))))), the Tm in data set [1] came out at 42.1 °C. Moreover, the folding enthalpy in data set [2] was -16 kcal/mol.

On to GTAGGCGAAAGCCATTAC ((((((....)))..))), for which, in data set [1], the Tm was determined as 23 °C. Also, the folding enthalpy in data set [2] is -7.44 kcal/mol.

GCTCGCGAAAGCGCAGC ((((((....))).))): the Tm in data set [1] was 54.4 °C. Besides, in data set [2], the folding enthalpy was -19.6 kcal/mol.

For GTACGTGGAAACACGCAC ((.((((....)))).)), in data set [1], the Tm is 47.3 °C. The folding enthalpy in data set [2] is -17.2 kcal/mol.

CGGTCGGAAACGACGCCG ((((((....)))..))): in data set [1], the Tm stood at 36.7 °C. For the same sequence, in data set [2], the folding enthalpy was -11.7 kcal/mol.

For the sequence GCCTTTGGAAACAGAGGC ((((.((....)).)))), the Tm in data set [1] was determined as 48.2 °C. The folding enthalpy in data set [2] is -31.1 kcal/mol.

In the case of GCAATCGAAAGATGTTGC ((((((....)))..))), the Tm in data set [1] worked out at 34.6 °C. Further, the folding enthalpy in data set [2] was -15.9 kcal/mol.

Consider GCATAGACGAAAGTCTGC (((..(((....)))))), for which the Tm in data set [1] was found to be 46.3 °C. For the same sequence, the folding enthalpy in data set [2] is -15.5 kcal/mol.

Regarding GATCAAAAGATTGATC ((((((....)))))), the Tm in data set [1] is 33.3 °C. In addition, the folding enthalpy in data set [2] was -20.6 kcal/mol.

For the sequence GATCGGTTCTCCGATC ((((((....)))))), the Tm in data set [1] amounted to 60.6 °C. For the same sequence, the folding enthalpy in data set [2] was -44.3 kcal/mol.

Turning to GTTGCCGAAAGGCATAAC ((((((....)))..))), in data set [1], the Tm worked out at 36.8 °C. Further, in data set [2], the folding enthalpy was -9 kcal/mol.

For the sequence GAGCGCGGAAACGCGTTC ((.((((....)))).)), in data set [1], the Tm was determined as 57.4 °C. Further, the folding enthalpy in data set [2] was -16.9 kcal/mol.

As to GTTTCCGAAAGGATCAAC ((((((....)))..))), in data set [1], the Tm is 22.4 °C. In addition, in data set [2], the folding enthalpy was -11.2 kcal/mol.

Consider GTGTGTGAAAACACAC ((((((....)))))), for which, in data set [1], the Tm worked out at 64.3 °C. Further, the folding enthalpy in data set [2] was -36.7 kcal/mol.

Take CGAGGGAAACCTCG (((((....))))): the Tm in data set [1] is 53.7 °C. In addition, in data set [2], the folding enthalpy is -25.4 kcal/mol.

Consider GATCGAATGATCGATC ((((((....)))))), for which the Tm in data set [1] is 51.7 °C. Moreover, the folding enthalpy in data set [2] is -19.6 kcal/mol.

Turning to GATCTGTAACCAGATC ((((((....)))))), the Tm in data set [1] was determined as 46.8 °C. Also, the folding enthalpy in data set [2] is -29.3 kcal/mol.

Turning to GATCTTGATAAGATC ((((((...)))))), in data set [1], the Tm is 43.6 °C. The folding enthalpy in data set [2] was -21.6 kcal/mol.

As to GCTTAAGAAATTAAGC ((((((....)))))), the Tm in data set [1] was found to be 43.5 °C. For the same sequence, the folding enthalpy in data set [2] is -26.4 kcal/mol.
